Test results as given in ChEMBL document CHEMBL1649165, “Activity profile in vitro of micafungin against Spanish clinical isolates of common and emerging species of yeasts and molds” (2009).
Values after ≈ are worked out from the molar mass of the structure shown.

Columns and labels:
Format in all cases: functional
Candida albicans = assay: Antimicrobial activity against Candida albicans by broth microdilution method
How it was run: (§1)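 Clinical isolates from human patients, tested by broth microdilution using the AFST-EUCAST reference procedure for fermentative yeasts. The MIC was read per that reference method.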

Candida tropicalis = assay: Antimicrobial activity against Candida tropicalis by broth microdilution method; how it was run: as §1
Nakaseomyces glabratus = assay: Antimicrobial activity against Candida glabrata by broth microdilution method; how it was run: as §1
Kluyveromyces marxianus = assay: Antimicrobial activity against Candida kefyr by broth microdilution method; how it was run: as §1
Wickerhamomyces anomalus = assay: Antimicrobial activity against Candida pelliculosa by broth microdilution method; details: Hansenula anomala; how it was run: as §1
Pichia norvegensis = assay: Antimicrobial activity against Candida norvegensis by broth microdilution method; how it was run: as §1
[Candida] intermedia = Antimicrobial activity against Candida intermedia by broth microdilution method; details: Sungouiella intermedia; how it was run: as §1
Candida metapsilosis = assay: Antimicrobial activity against Candida metapsilosis by broth microdilution method; details: Lodderomyces metapsilosis; how it was run: as §1
[Candida] zeylanoides = Antimicrobial activity against Candida zeylanoides by broth microdilution method; details: Dujonia zeylanoides; how it was run: as §1
Saccharomyces cerevisiae = assay: Antimicrobial activity against Saccharomyces cerevisiae by broth microdilution method
Yarrowia lipolytica = assay: Antimicrobial activity against Yarrowia lipolytica by broth microdilution method
Rhodotorula mucilaginosa = assay: Antimicrobial activity against Rhodotorula mucilaginosa by broth microdilution method
How it was run: (§2)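 Nonfermentative yeast clinical isolates (Rhodotorula, Trichosporon) tested by broth microdilution. The EUCAST yeast recommendations were followed strictly, with one minor modification to improve growth. MIC was read as the endpoint.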

Trichosporon dermatis = assay: Antimicrobial activity against Trichosporon dermatis by broth microdilution method; details: Cutaneotrichosporon dermatis; how it was run: as §2
Rhodotorula glutinis = assay: Antimicrobial activity against Rhodotorula glutinis by broth microdilution method; how it was run: as §2
Trichosporon domesticum = assay: Antimicrobial activity against Trichosporon mycotoxinivorans by broth microdilution method; details: Apiotrichum domesticum
How it was run: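 Spanish human clinical isolates were tested as nonfermentative yeasts by broth microdilution. The method strictly followed the EUCAST recommendations, with a minor modification to improve growth, and the read-out was the MIC.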

Trichosporon = assay: Antimicrobial activity against Trichosporon spp. by broth microdilution method; how it was run: as §2
Aspergillus terreus = assay: Antimicrobial activity against Aspergillus terreus by broth microdilution method
How it was run: (§3)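 Clinical mould isolates, tested by broth microdilution using the AFST-EUCAST reference method for filamentous fungi. For echinocandins, the endpoint was the minimum effective concentration: the lowest drug concentration giving aberrant hyphal growth, read with an inverted microscope.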

Aspergillus flavus = assay: Antimicrobial activity against Aspergillus flavus by broth microdilution method; how it was run: as §3
Aspergillus niger = assay: Antimicrobial activity against Aspergillus niger by broth microdilution method; how it was run: as §3
Aspergillus nidulans = assay: Antimicrobial activity against Aspergillus nidulans by broth microdilution method; how it was run: as §3
Aspergillus sydowii = assay: Antimicrobial activity against Aspergillus sydowii by broth microdilution method; how it was run: as §3
Aspergillus versicolor = assay: Antimicrobial activity against Aspergillus versicolor by broth microdilution method; how it was run: as §3
Aspergillus ochraceus = assay: Antimicrobial activity against Aspergillus ochraceus by broth microdilution method; how it was run: as §3
Fennellia nivea = assay: Antimicrobial activity against Aspergillus niveus by broth microdilution method; how it was run: as §3
Aspergillus glaucus = assay: Antimicrobial activity against Aspergillus glaucus by broth microdilution method; how it was run: as §3
Penicillium = assay: Antimicrobial activity against Penicillium spp. by broth microdilution method
How it was run: (§4)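 Filamentous fungus clinical isolates tested by the AFST-EUCAST reference broth microdilution method for moulds. For echinocandins, the endpoint was the minimum effective concentration: the lowest drug concentration giving aberrant hyphal growth, read with an inverted microscope.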

Fusarium proliferatum = assay: Antimicrobial activity against Fusarium proliferatum by broth microdilution method; how it was run: as §3
Fusarium oxysporum = assay: Antimicrobial activity against Fusarium oxysporum by broth microdilution method; how it was run: as §3
Fusarium verticillioides = assay: Antimicrobial activity against Fusarium verticillioides by broth microdilution method; how it was run: as §4
Paecilomyces lilacinus = assay: Antimicrobial activity against Paecilomyces lilacinus by broth microdilution method; details: Purpureocillium lilacinum; how it was run: as §4
[1] = test system: Scopulariopsis brevicaulis; assay: Antimicrobial activity against Scopulariopsis brevicaulis by broth microdilution method; how it was run: as §4
Trichoderma = assay: Antimicrobial activity against Trichoderma spp. by broth microdilution method; how it was run: as §4
Phialemonium curvatum = assay: Antimicrobial activity against Phialemonium curvatum by broth microdilution method; details: Thyridium curvatum; how it was run: as §4
Scedosporium apiospermum = assay: Antimicrobial activity against Scedosporium apiospermum by broth microdilution method; how it was run: as §4
Alternaria alternata = assay: Antimicrobial activity against Alternaria alternata by broth microdilution method; how it was run: as §3
Lewia infectoria = assay: Antimicrobial activity against Alternaria infectoria by broth microdilution method; how it was run: as §3
Exophiala dermatitidis = assay: Antimicrobial activity against Exophiala dermatitidis by broth microdilution method
Aureobasidium pullulans = assay: Antimicrobial activity against Aureobasidium pullulans by broth microdilution method
Hortaea werneckii = assay: Antimicrobial activity against Hortaea werneckii by broth microdilution method
Lecythophora hoffmannii = assay: Antimicrobial activity against Lecythophora hoffmannii by broth microdilution method; details: Coniochaeta hoffmannii; how it was run: as §4
Mucor = assay: Antimicrobial activity against Mucor spp.by broth microdilution method; how it was run: as §4
[2] = Antimicrobial activity against Rhizopus microsporus by broth microdilution method; how it was run: as §4
Rhizomucor = assay: Antimicrobial activity against Rhizomucor spp.by broth microdilution method; how it was run: as §4
Saksenaea vasiformis = assay: Antimicrobial activity against Saksenaea vasiformis by broth microdilution method; how it was run: as §4
Beauveria bassiana = assay: Antimicrobial activity against Beauveria bassiana by broth microdilution method; how it was run: as §3

Work on `CC[C@@H]([C@H](C)O)n1ncn(-c2ccc(N3CCN(c4ccc(OC[C@@H]5CO[C@@](Cn6cncn6)(c6ccc(F)cc6F)C5)cc4)CC3)cc2)c1=O` [POSACONAZOLE] yielded an MIC50 (Candida albicans) of 0.02 µg/mL (≈ 0.0285 µM), an MIC90 (Candida albicans) of 0.02 µg/mL (≈ 0.0285 µM) and an MIC50 (Candida tropicalis) of 0.02 µg/mL (≈ 0.0285 µM). It also gave an MIC90 (Candida tropicalis) of 0.03 µg/mL (≈ 0.0428 µM), an MIC50 (Nakaseomyces glabratus) of 0.25 µg/mL (≈ 0.357 µM) and an MIC90 (Nakaseomyces glabratus) of 1 µg/mL (≈ 1.43 µM). The MIC50 (Kluyveromyces marxianus) was 0.03 µg/mL (≈ 0.0428 µM), the MIC90 (Kluyveromyces marxianus) was 0.06 µg/mL (≈ 0.0856 µM) and the MIC50 (Wickerhamomyces anomalus) was 0.03 µg/mL (≈ 0.0428 µM). The MIC90 (Wickerhamomyces anomalus) was > 8 µg/mL, the MIC50 (Pichia norvegensis) was 0.03 µg/mL (≈ 0.0428 µM) and the MIC90 (Pichia norvegensis) was > 8 µg/mL. For the same molecule, the MIC50 ([Candida] intermedia) was 0.03 µg/mL (≈ 0.0428 µM), the MIC90 ([Candida] intermedia) was > 8 µg/mL and the MIC50 (Candida metapsilosis) was 0.03 µg/mL (≈ 0.0428 µM). For the same molecule, the MIC90 (Candida metapsilosis) was > 8 µg/mL, the MIC50 ([Candida] zeylanoides) was 0.03 µg/mL (≈ 0.0428 µM) and the MIC90 ([Candida] zeylanoides) was > 8 µg/mL. The MIC50 (Saccharomyces cerevisiae) was 0.25 µg/mL (≈ 0.357 µM), the MIC90 (Saccharomyces cerevisiae) was 0.5 µg/mL (≈ 0.713 µM) and the MIC50 (Yarrowia lipolytica) was 0.25 µg/mL (≈ 0.357 µM). The MIC90 (Yarrowia lipolytica) was 2 µg/mL (≈ 2.85 µM), the MIC50 (Rhodotorula mucilaginosa) was 2 µg/mL (≈ 2.85 µM) and the MIC90 (Rhodotorula mucilaginosa) was > 8 µg/mL. For the same molecule, the MIC50 (Trichosporon dermatis) was 0.25 µg/mL (≈ 0.357 µM), the MIC90 (Trichosporon dermatis) was > 8 µg/mL and the MIC50 (Rhodotorula glutinis) was 0.25 µg/mL (≈ 0.357 µM). The MIC90 (Rhodotorula glutinis) was > 8 µg/mL, the MIC50 (Trichosporon domesticum) was 0.25 µg/mL (≈ 0.357 µM) and the MIC90 (Trichosporon domesticum) was > 8 µg/mL. The MIC50 (Trichosporon) was 0.25 µg/mL (≈ 0.357 µM), the MIC90 (Trichosporon) was > 8 µg/mL and the MIC50 (Aspergillus terreus) was 0.06 µg/mL (≈ 0.0856 µM). It also gave an MIC90 (Aspergillus terreus) of 0.12 µg/mL (≈ 0.171 µM), an MIC50 (Aspergillus flavus) of 0.12 µg/mL (≈ 0.171 µM) and an MIC90 (Aspergillus flavus) of 0.25 µg/mL (≈ 0.357 µM). It also gave an MIC50 (Aspergillus niger) of 0.25 µg/mL (≈ 0.357 µM), an MIC90 (Aspergillus niger) of 0.5 µg/mL (≈ 0.713 µM) and an MIC50 (Aspergillus nidulans) of 0.06 µg/mL (≈ 0.0856 µM). The MIC90 (Aspergillus nidulans) was 0.25 µg/mL (≈ 0.357 µM), the MIC50 (Aspergillus sydowii) was 0.25 µg/mL (≈ 0.357 µM) and the MIC90 (Aspergillus sydowii) was 0.5 µg/mL (≈ 0.713 µM). The MIC50 (Aspergillus versicolor) was 0.25 µg/mL (≈ 0.357 µM), the MIC90 (Aspergillus versicolor) was 0.5 µg/mL (≈ 0.713 µM) and the MIC50 (Aspergillus ochraceus) was 0.12 µg/mL (≈ 0.171 µM). For the same molecule, the MIC90 (Aspergillus ochraceus) was > 8 µg/mL, the MIC50 (Fennellia nivea) was 0.12 µg/mL (≈ 0.171 µM) and the MIC90 (Fennellia nivea) was > 8 µg/mL. The MIC50 (Aspergillus glaucus) was 0.12 µg/mL (≈ 0.171 µM), the MIC90 (Aspergillus glaucus) was > 8 µg/mL and the MIC50 (Penicillium) was 0.25 µg/mL (≈ 0.357 µM). The MIC90 (Penicillium) was 4 µg/mL (≈ 5.71 µM), the MIC50 (Fusarium proliferatum) was > 8 µg/mL and the MIC90 (Fusarium proliferatum) was > 8 µg/mL. The MIC50 (Fusarium oxysporum) was 4 µg/mL (≈ 5.71 µM), the MIC90 (Fusarium oxysporum) was > 8 µg/mL and the MIC50 (Fusarium verticillioides) was 2 µg/mL (≈ 2.85 µM). For the same molecule, the MIC90 (Fusarium verticillioides) was > 8 µg/mL, the MIC50 (Paecilomyces lilacinus) was 0.25 µg/mL (≈ 0.357 µM) and the MIC90 (Paecilomyces lilacinus) was 0.5 µg/mL (≈ 0.713 µM). For the same molecule, the MIC50 [1] was 4 µg/mL (≈ 5.71 µM), the MIC90 [1] was > 8 µg/mL and the MIC50 (Trichoderma) was 4 µg/mL (≈ 5.71 µM). The MIC90 (Trichoderma) was > 8 µg/mL, the MIC50 (Phialemonium curvatum) was 4 µg/mL (≈ 5.71 µM) and the MIC90 (Phialemonium curvatum) was > 8 µg/mL. For the same molecule, the MIC50 (Scedosporium apiospermum) was 1 µg/mL (≈ 1.43 µM), the MIC90 (Scedosporium apiospermum) was 8 µg/mL (≈ 11.4 µM) and the MIC50 (Alternaria alternata) was 1 µg/mL (≈ 1.43 µM). For the same molecule, the MIC90 (Alternaria alternata) was > 8 µg/mL, the MIC50 (Lewia infectoria) was 0.5 µg/mL (≈ 0.713 µM) and the MIC90 (Lewia infectoria) was > 8 µg/mL. The MIC50 (Exophiala dermatitidis) was 0.06 µg/mL (≈ 0.0856 µM), the MIC90 (Exophiala dermatitidis) was > 8 µg/mL and the MIC50 (Aureobasidium pullulans) was 0.06 µg/mL (≈ 0.0856 µM). The MIC90 (Aureobasidium pullulans) was > 8 µg/mL, the MIC50 (Hortaea werneckii) was 0.06 µg/mL (≈ 0.0856 µM) and the MIC90 (Hortaea werneckii) was > 8 µg/mL. The MIC50 (Lecythophora hoffmannii) was 0.06 µg/mL (≈ 0.0856 µM), the MIC90 (Lecythophora hoffmannii) was > 8 µg/mL and the MIC50 (Mucor) was 4 µg/mL (≈ 5.71 µM). The MIC90 (Mucor) was > 8 µg/mL, the MIC50 [2] was 4 µg/mL (≈ 5.71 µM) and the MIC90 [2] was > 8 µg/mL. For the same molecule, the MIC50 (Rhizomucor) was 4 µg/mL (≈ 5.71 µM), the MIC90 (Rhizomucor) was > 8 µg/mL and the MIC50 (Saksenaea vasiformis) was 4 µg/mL (≈ 5.71 µM). The MIC90 (Saksenaea vasiformis) was > 8 µg/mL, the MIC50 (Beauveria bassiana) was 4 µg/mL (≈ 5.71 µM) and the MIC90 (Beauveria bassiana) was > 8 µg/mL.
